The values below come from publication PMC4109633 (Drug Design, Development and Therapy, 2014).

Marks after values point to notes of the source that are not given here.

Data set [1] has as its system Salmonella typhimurium TA1535. The experiment in a line: Antimutagenicity assay against benzo[a]pyrene with S9 mix. It is filed as cell-based. To be noted: for B[a]P mutagenicity (revertant colonies/plate; mean ± SEM): B[a]P 20 μM + S9 mix, spontaneous 105.0±13.1; for Mutant frequency (benzo[a]pyrene): mutant colonies/viable colonies.
Data set [2] concerns Salmonella typhimurium TA1535. The experiment in a line: Ames Salmonella/microsomal mutagenicity assay. To be noted: presence of S9 mix, spontaneous 67.0±6.1. The data set is classed as cell-based.
Data set [3] has as its system Salmonella typhimurium TA1535. The experiment in a line: Cytotoxicity in liquid medium. The data set is classed as cell-based. The note with it: mean ± SEM. In a few lines: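 TA1535 was grown in broth microdilution with test compound at 25, 50 or 100 µM. Viability was expressed as % of untreated control (mean ± SEM), triplicate.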
Data set [4] deals with Salmonella typhimurium TA1535. As to the kind of experiment: Antimutagenicity assay against sodium azide. The data set is classed as cell-based. To be noted: for NaN3 mutagenicity (revertant colonies/plate; mean ± SEM): NaN3 2 μg/plate, spontaneous 29.3±5.3; for Mutant frequency (sodium azide): mutant colonies/viable colonies; for Antimutagenic potential against NaN3: only at 20 μM. The method, boiled down:
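TA1535 was exposed to test compound at 10 or 20 µM with NaN₃ (2 µg/plate) in two schemes. In pre-exposure, compound and bacteria were shaken 30 min at 37°C before mutagen was added. In co-exposure, bacteria, mutagen and compound were incubated together 30 min at 37°C. Cells were then plated on minimal glucose agar, and revertants counted at 48 h, in triplicate. Mutant frequency = mutant colonies/viable colonies.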

For data set [5], the system named is G-quadruplex DNA. To be noted: cited from earlier work.

`Cl.N=C(N)c1ccc(-c2ccc(-c3ccco3)o2)c(F)c1` [Compound 5a, 4-(2,2′-Bifuran-5-yl)-3-fluorobenzamidine hydrochloride salt]: the “B[a]P mutagenicity (revertant colonies/plate; mean ± SEM)” value stood at 102.0±12.1 revertant colonies/plate in data set [1] (co-exposure, 10 μM); 98.3±9.5 revertant colonies/plate in data set [1] (co-exposure, 20 μM); 209.7±10.3 revertant colonies/plate in data set [1] (pre-exposure, 10 μM); 201.0±11.0 revertant colonies/plate in data set [1] (pre-exposure, 20 μM). For the same compound, the “Mutant frequency (benzo[a]pyrene)” value is 1.65 in data set [1] (co-exposure, 20 μM); 3.26 in data set [1] (pre-exposure, 10 μM); 3.37 in data set [1] (pre-exposure, 20 μM). In addition, the “Fluoroarylbichalcophene mutagenicity (revertant colonies/plate; mean ± SEM)” value in data set [2] (10 μM) came out at 61.0±4.8 revertant colonies/plate; in data set [2] (20 μM), 65.7±5.8 revertant colonies/plate. For the same compound, the “Viability at fluoroarylbichalcophene concentrations (% of control)” value (from here on “Viability … (% of control)”) in data set [3] (25 μM) was 102.3±10.2 % of control; in data set [3] (50 μM), 63.3±9.0 ^a % of control; in data set [3] (100 μM) it was 32.7±2.7 ^a % of control. The “NaN3 mutagenicity (revertant colonies/plate; mean ± SEM)” value in data set [4] (co-exposure, 10 μM) is 73.3±4.1 revertant colonies/plate; in data set [4] (co-exposure, 20 μM), 39.0±8.1 revertant colonies/plate; in data set [4] (pre-exposure, 10 μM) it was 57.7±11.0 revertant colonies/plate; in data set [4] (pre-exposure, 20 μM) it was 22.3±2.1 revertant colonies/plate. Moreover, the “Mutant frequency (sodium azide)” value is reported as 0.76 in data set [4] (co-exposure, 20 μM) and 0.44 in data set [4] (pre-exposure, 20 μM).

Take `Cl.N=C(N)c1ccc(-c2ccc(-c3ccco3)o2)cc1F` [Compound 5b, 4-(2,2′-Bifuran-5-yl)-2-fluorobenzamidine hydrochloride salt]: the “B[a]P mutagenicity (revertant colonies/plate; mean ± SEM)” value is 213.7±15.8 revertant colonies/plate in data set [1] (co-exposure, 10 μM); 166.0±6.6 revertant colonies/plate in data set [1] (co-exposure, 20 μM); 178.0±8.2 revertant colonies/plate in data set [1] (pre-exposure, 10 μM); 163.0±7.9 revertant colonies/plate in data set [1] (pre-exposure, 20 μM). For the same compound, the “Mutant frequency (benzo[a]pyrene)” value in data set [1] (co-exposure, 10 μM) is reported as 3.38; in data set [1] (co-exposure, 20 μM), 2.58; in data set [1] (pre-exposure, 10 μM) it was 2.81; in data set [1] (pre-exposure, 20 μM), 2.53. The “Fluoroarylbichalcophene mutagenicity (revertant colonies/plate; mean ± SEM)” value is reported as 68.7±4.0 revertant colonies/plate in data set [2] (10 μM) and 65.0±4.9 revertant colonies/plate in data set [2] (20 μM). Further, the “Viability … (% of control)” value in data set [3] (25 μM) is reported as 101.7±11.3 % of control; in data set [3] (50 μM), 62.0±5.5 ^a % of control; in data set [3] (100 μM), 36.7±2.8 ^a % of control. Also, the “NaN3 mutagenicity (revertant colonies/plate; mean ± SEM)” value in data set [4] (co-exposure, 10 μM) was found to be 26.0±2.0 revertant colonies/plate; in data set [4] (co-exposure, 20 μM), 21.7±2.5 revertant colonies/plate; in data set [4] (pre-exposure, 10 μM) it was 126.7±11.2 revertant colonies/plate; in data set [4] (pre-exposure, 20 μM), 40.3±6.5 revertant colonies/plate. Moreover, the “Mutant frequency (sodium azide)” value in data set [4] (co-exposure, 10 μM) came out at 0.50; in data set [4] (co-exposure, 20 μM), 0.43; in data set [4] (pre-exposure, 10 μM), 2.45; in data set [4] (pre-exposure, 20 μM), 0.79. Moreover, in data set [4] (pre-exposure), the “Antimutagenic potential against NaN3” value was “strong (40% or more reduction means strong antimutagenic activity)”.

With `Cl.N=C(N)c1ccc(-c2ccc(-c3cccs3)o2)c(F)c1` [Compound 5c, 3-Fluoro-4-(5-(thiophen-2-yl)furan-2-yl)benzamidine hydrochloride salt], the “B[a]P mutagenicity (revertant colonies/plate; mean ± SEM)” value was determined as 110.7±10.5 revertant colonies/plate in data set [1] (co-exposure, 10 μM); 111.0±10.2 revertant colonies/plate in data set [1] (co-exposure, 20 μM); 148.7±9.8 revertant colonies/plate in data set [1] (pre-exposure, 10 μM); 124.0±5.3 revertant colonies/plate in data set [1] (pre-exposure, 20 μM). In addition, the “Mutant frequency (benzo[a]pyrene)” value was found to be 2.23 in data set [1] (pre-exposure, 10 μM) and 2.02 in data set [1] (pre-exposure, 20 μM). In addition, the “Fluoroarylbichalcophene mutagenicity (revertant colonies/plate; mean ± SEM)” value in data set [2] (10 μM) is 70.0±5.9 revertant colonies/plate; in data set [2] (20 μM), 66.0±3.5 revertant colonies/plate. Further, the “Viability … (% of control)” value is recorded as 71.3±6.4 % of control in data set [3] (25 μM), 58.7±4.2 ^a % of control in data set [3] (50 μM) and 28.7±3.0 ^a % of control in data set [3] (100 μM). The “NaN3 mutagenicity (revertant colonies/plate; mean ± SEM)” value came out at 25.7±1.8 revertant colonies/plate in data set [4] (co-exposure, 10 μM); 24.0±3.0 revertant colonies/plate in data set [4] (co-exposure, 20 μM); 102.0±7.2 revertant colonies/plate in data set [4] (pre-exposure, 10 μM); 33.3±8.7 revertant colonies/plate in data set [4] (pre-exposure, 20 μM). Further, the “Mutant frequency (sodium azide)” value in data set [4] (co-exposure, 10 μM) came out at 0.48; in data set [4] (co-exposure, 20 μM), 0.47; in data set [4] (pre-exposure, 10 μM) it was 1.91; in data set [4] (pre-exposure, 20 μM) it was 0.65. In addition, in data set [4] (pre-exposure), the “Antimutagenic potential against NaN3” value is given as “strong (40% or more reduction means strong antimutagenic activity)”.

Turning to `Cl.N=C(N)c1ccc(-c2ccc(-c3cccs3)o2)cc1F` [Compound 5d, 2-Fluoro-4-(5-(thiophen-2-yl)furan-2-yl)benzamidine hydrochloride salt], the “B[a]P mutagenicity (revertant colonies/plate; mean ± SEM)” value was 109.7±8.3 revertant colonies/plate in data set [1] (co-exposure, 10 μM); 101.0±6.0 revertant colonies/plate in data set [1] (co-exposure, 20 μM); 261.0±8.5 revertant colonies/plate in data set [1] (pre-exposure, 10 μM); 216.7±14.3 revertant colonies/plate in data set [1] (pre-exposure, 20 μM). Moreover, the “Mutant frequency (benzo[a]pyrene)” value in data set [1] (pre-exposure, 10 μM) was 4.19; in data set [1] (pre-exposure, 20 μM) it was 3.28. The “Fluoroarylbichalcophene mutagenicity (revertant colonies/plate; mean ± SEM)” value in data set [2] (10 μM) stood at 65.0±7.0 revertant colonies/plate; in data set [2] (20 μM), 67.7±6.0 revertant colonies/plate. The “Viability … (% of control)” value in data set [3] (25 μM) is reported as 105.7±4.6 % of control; in data set [3] (50 μM), 65.3±3.9 ^a % of control; in data set [3] (100 μM) it was 49.3±3.8 ^a % of control. The “NaN3 mutagenicity (revertant colonies/plate; mean ± SEM)” value came to 43.3±6.8 revertant colonies/plate in data set [4] (co-exposure, 10 μM); 20.0±1.0 revertant colonies/plate in data set [4] (co-exposure, 20 μM); 65.0±5.0 revertant colonies/plate in data set [4] (pre-exposure, 10 μM); 44.3±4.5 revertant colonies/plate in data set [4] (pre-exposure, 20 μM). The “Mutant frequency (sodium azide)” value is 0.76 in data set [4] (co-exposure, 10 μM); 0.40 in data set [4] (co-exposure, 20 μM); 1.14 in data set [4] (pre-exposure, 10 μM); 0.88 in data set [4] (pre-exposure, 20 μM).

Take `N=C(N)c1ccc(-c2ccc(-c3ccc(C(=N)N)o3)o2)cc1` [Compound I, 5′-(4-amidinophenyl)-2,2′-bifuran-5-carboxamidine]: the “Recognition of G-quadruplex DNA” value in data set [5] is “recognize G-quadruplex DNA”.
